The list is not random: actives were taken first. Their share in the collection is about 3.3%.
STAT3 activator: increases IL-6 driven STAT3 reporter signal | U3A cells, IL-6 STAT3-luciferase reporter, luminescence; 100% = signal with IL-6 EC80 alone | activation (% of control), % at 5.6 µM | actives 0.91% (n = 190,000);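 active = activation above the screen-wide mean of compound activation plus 3 SD, cut at about 130% in these data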;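 also: 0% = background luminescence of wells with medium and substrate only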
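Material: human U3A cells carrying STAT3-luciferase construct. Measured by: reporter luminescence signal. Timing: compound 1 h, then IL-6 6 h at 37 °C.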
ABCB6 inh MLPCN: human ABCB6 transporter inhibition | actives 0.19% (n = 360,000) | K562-ABCB6 porphyrin accumulation, flow cytometry, 1 h; stronger effect = lower value | fluorescence ratio to DMSO, % at 10 µM | Q9NP58;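 active = fluorescence ratio to DMSO below 75%, the collection mean minus 3 SD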;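 also: signal is porphyrin accumulated inside mitochondria; 100% equals median channel fluorescence of DMSO control wells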
AHR act: human AHR activation; AHR-responsive luciferase reporter cells, luminescence; activation, % at 5 µM; actives 2.5% (n = 320,000); P35869; in the data active = activation above about 47%;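 also: 0% = vehicle wells and 100% = reference agonist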
GAA850 FXN act: activators of GAA850 frataxin (FXN) promoter; HEK293 lucGAA850 FXN promoter luciferase reporter, 24 h; percent of 10 µM SAHA response; AID 540364; activation, % at 6 µM; actives 0.56% (n = 360,000);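 active = activation above the average of all compounds screened plus 3 SD, cutoff fixed separately per campaign, cut at about 7.5% in these data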;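 also: 0% = DMSO wells and 100% = 10 µM SAHA wells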
Active calls of the source: *; · = no result given.

SMILES	STAT3 activator	ABCB6 inh MLPCN	AHR act	GAA850 FXN act
S=c1nc(-c2ccc(Br)cc2)[nH]c2ccccc12	·	97.0	39.4	2.1
COc1cc(C(=O)NC(=S)Nc2ccccc2N2CCCC2)cc(OC)c1OC	·	96.0	18.0	0.2
O=C(c1ccc2ccccc2n1)N1CCN(c2ccccc2)CC1	98.7	98.0	2.8	2.8
Cc1cc(CNC(=O)C(C)n2nc(C)c([N+](=O)[O-])c2C)c2ccccc2n1 (stereo not given)	105.6	86.0	-0.7	0.5
O=C1c2ccccc2S(=O)(=O)N1CC1CC(c2ccc(Cl)cc2)=NO1 (stereo not given)	100.2	94.0	48.9*	2.8
COCCn1nnnc1C(c1ccccc1OC)N1CCN(c2ccccc2)CC1 (stereo not given)	106.8	96.0	66.9*	0.5
O=C(NC1CCCCC1)C(c1ccc(F)cc1)N(Cc1ccc2c(c1)OCO2)C(=O)c1cnsn1 (stereo not given)	107.7	95.0	2.9	-0.8
COc1ccc(O)c(-c2nc(N)nc(N)n2)c1	·	98.0	28.6	3.5
Cc1ccc(CN2CC(C(=O)N3CC(C)CC(C)C3)CC2=O)cc1 (stereo not given)	·	103.0	-1.8	-1.2
CCOC(=O)c1cccc(NC(=O)c2ccco2)c1	90.4	111.0	4.0	-0.5
CCS(=O)(=O)c1ncc(Cl)c(C(=O)Nc2ccc(S(=O)(=O)N3CCCC(C)C3)cc2)n1 (stereo not given)	·	29.0*	-2.8	-13.9
COc1ccc(NC(=O)Nc2nnc(-c3ccccc3F)s2)cc1	102.2	98.0	71.5*	-0.8
O=C(N/N=C/c1c[nH]c2ccccc12)c1ccccc1	·	97.0	17.1	4.7
Cc1ccc2nc(SCC3CCCCO3)[nH]c2c1 (stereo not given)	·	97.0	50.8*	-1.8
COc1cccc(C2=Nn3c(nnc3-c3ccccc3O)SC2)c1	92.0	101.0	57.6*	2.4
CCOc1cc(/C=C2\SC(=O)N=C2N)ccc1O	95.6	104.0	48.0*	-0.4
O=C(Nc1nc2ccccc2s1)C1CCN(C(=O)c2ccco2)CC1	·	98.0	5.9	1.6
c1ccc(-c2cn3c4c(sc3n2)CCCC4)cc1	33.4	98.0	65.8*	-5.0
CSc1cnc2c(=O)n(C)c(=O)[nH]c2n1	99.9	101.0	1.0	0.5
Cc1cc(C)cc(OCc2nc3ncc(Br)cc3[nH]2)c1	105.0	93.0	69.4*	-4.6
CCOc1[nH]n(-c2ccc(Cl)cc2)c(=O)c1C=NCc1cccnc1	88.2	104.0	55.9*	3.2
Cc1cc(C)n2nc(C(=O)OCC(=O)Nc3ccc(C)c(S(=O)(=O)N(C)C)c3)nc2n1	·	100.0	0.0	0.5
CC1=NN(c2ccc([N+](=O)[O-])cc2)C(=O)C1	·	101.0	·	3.2
CCOC(=O)C(Nc1ccc2ccccc2c1)C(=O)OCC	135.5*	104.0	36.8	2.0
CC(=O)c1c(C)n([O-])c2ccc(C)cc2[n+]1=O	113.5	99.0	59.6*	1.7
SMILES	STAT3 activator	ABCB6 inh MLPCN	AHR act	GAA850 FXN act
CC(C)=CCc1cc2c(=O)c3c(O)c4c(cc3oc2c(O)c1O)OC(C)C4(C)C (stereo not given)	·	·	7.7	·
c1coc(-c2ccnc(-n3cccc3)n2)c1	96.4	100.0	3.0	-1.0
NC(=S)N=Nc1c(O)[nH]c2c(Br)cc(Br)cc12	93.5	100.0	63.4*	0.5
Cc1ncc(CO)c(CO)c1OCC(O)CN1CCN(c2ccc(F)cc2)CC1 (stereo not given)	·	96.0	·	·
O=C(CSc1nnc2c(n1)[nH]c1ccc(F)cc12)Nc1ccccc1F	·	89.0	2.6	3.9
CCOc1ccc2[nH]cc(C(=O)NCc3ccccc3)c(=O)c2c1	·	93.0	24.0	0.2
CCOC1=C2[C@@H](CN(S(=O)(=O)c3ccc(C)cc3)[C@H]2c2ccccc2Cl)[C@H]2C(=O)N(C(C)(C)C)C(=O)[C@H]2C1	·	96.0	·	·
O=S(=O)(NCC1CCCO1)c1cc(Cl)ccc1Cl (stereo not given)	99.6	103.0	0.3	1.9
C/C(=N\Nc1nc2ccccc2[nH]1)c1ccc(Cl)s1	103.2	95.0	72.9*	2.6
Cc1ccc(N=c2sc(C)c(C)n2C)cc1	101.4	105.0	77.0*	4.8
COc1ccc(Cl)cc1C(=O)Nc1cccc2ncccc12	·	99.0	66.3*	0.8
Cc1cccc(C)c1NC(=O)CN(C)CC(=O)Nc1ccc(F)c(Cl)c1	105.8	86.0	1.8	2.3
Cc1ccc2nc(C(Cl)(Cl)Cl)nc(N/N=C/c3ccc([N+](=O)[O-])cc3)c2c1	·	110.0	·	-1.5
CCn1c(C)cc(/C=C2/NC(=O)N(c3ccccc3)C2=O)c1C	101.2	107.0	27.4	-1.9
O=C(Nc1ncc2c(n1)-c1ccccc1CC2)c1ccc(Cl)cc1	84.7	95.0	74.9*	-1.9
